Assay [1] in a line: hit retest on RPL19A-GFP reporter strain – cell-based, S. cerevisiae, flow cytometry, cherry picks, mother/daughter gates, confirmation (AID 2270;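 active = GFP response below 50% of the DMSO control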). Conditions: 3 h, at 10 µM, stronger effect = lower value, 100 = same GFP as DMSO wells.
A short description of assay [2]: yeast TOR pathway reporter LAP4-GFP change – cell-based, cherry picks, flow cytometry, mother/daughter gates, confirmation (AID 2271;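 active = GFP response above 150% of the DMSO control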;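 note: ratio of sample to DMSO plate mean so 100% equals DMSO level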). Conditions: S. cerevisiae LAP4-GFP strain, 3 h, at 10 µM, stronger effect = higher value, 100 means same as DMSO control. Put shortly: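 System: Alexa 633-stained baker's yeast GFP-fusion strain / Medium: synthetic complete (SC) yeast growth medium / Doses: compound at 10 µM, single point / Times: 3 h treatment at 30 °C with rotation / Detection: HT flow cytometry, GFP fluorescence channel / Benchmarks: DMSO-only negative wells, rapamycin 400 ng/mL positive wells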
Background: In flow cytometry, cells or beads pass a laser one at a time.

The nature of assay [3]: TOR pathway reporter MEP2-GFP, retest of hits – S. cerevisiae, flow cytometry GFP, cherry picks, confirmation (AID 2272;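 active = GFP response above 150% of the DMSO control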;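 note: ratio of well signal to plate DMSO mean so 100% equals DMSO level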). The note with it: S. cerevisiae MEP2-GFP strain, 3 h, at 10 µM, stronger effect = higher value.
Assay [4] is described as follows: yeast AGP1-GFP fluorescence change, single-dose – cell-based, flow cytometry, S. cerevisiae, cherry picks, confirmation (AID 2273).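 Note: median GFP channel fluorescence over the whole cell population gate.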 The note with it: S. cerevisiae AGP1-GFP strain, 3 h, at 10 µM.
A short description of assay [5]: TOR pathway CIT2 reporter hit retest – S. cerevisiae, GFP fusion, cherry picks, mother/daughter gates, confirmation (AID 2274). Conditions: S. cerevisiae CIT2-GFP strain, flow cytometry, 3 h, at 10 µM, stronger effect = higher value.
Where [6] appears, read: measured here: daughter cell gate.
Where [7] appears, read: measured here: mother cell gate.
Setting [8] is: measured here: daughter cell gate response.
[9] abbreviates: measured here: mother cell gate response.

Our source for the GFP response vs DMSO, GFP response relative to DMSO and GFP response, % of DMSO values is PubChem BioAssay.

The source made the active and inactive calls.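 Rule for the calls, unless noted: active = GFP response above 150% of the DMSO level; inconclusive = fewer than 70 events counted for a yeast strain; inactive = the rest.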

Consider `O=C(CSc1nc2ccsc2c(=O)n1CC1CCC(C(=O)O)CC1)c1ccc(F)cc1` (stereo not drawn), for which the GFP response vs DMSO was 102% (inactive) in assay [1], 100% in assay [1] (setting [6]), 103% in assay [1] (setting [7]) and 100% (inactive) in assay [3]. In addition, the GFP response relative to DMSO in assay [2] was 89% (inactive); in assay [2] (setting [8]), 89.5%; in assay [2] (setting [9]), 91.1%. The GFP response, % of DMSO in assay [4] is 94.6% (inactive); in assay [5], 92.6% (inactive); in assay [5] (setting [6]) it was 94.8%; in assay [5] (setting [7]), 92.3%.

For the compound `O=[N+]([O-])c1cccc(-c2ccc(/C=N/Nc3nc(N4CCCCC4)nc(N4CCCCC4)n3)o2)c1`, the GFP response vs DMSO was 96.8% (inactive) in assay [1], 94.3% in assay [1] (setting [6]), 98.2% in assay [1] (setting [7]) and 108% (inactive) in assay [3]. Also, the GFP response relative to DMSO in assay [2] is 118% (inactive); in assay [2] (setting [8]) it was 114%; in assay [2] (setting [9]), 123%. The GFP response, % of DMSO in assay [4] was 105% (inactive); in assay [5], 101% (inactive); in assay [5] (setting [6]), 95.2%; in assay [5] (setting [7]) it was 102%.

Turning to `CC1CCc2c(C(=O)NCc3cccnc3)csc2C1` (stereo not drawn), the GFP response vs DMSO in assay [1] was 94.2% (inactive); in assay [1] (setting [6]) it was 94.2%; in assay [1] (setting [7]), 92.7%; in assay [3], 94.7% (inactive). The results for the GFP response relative to DMSO in assay [2], in assay [2] (setting [8]) and in assay [2] (setting [9]) were 111% (inactive), 109% and 113%, respectively. Further, the GFP response, % of DMSO in assay [4] is 95.9% (inactive); in assay [5] it was 87.2% (inactive); in assay [5] (setting [6]), 84.8%; in assay [5] (setting [7]), 88.2%.

In the case of `Cc1nn(Cc2ccc(Cl)cc2)c(=O)n1N(C)c1ncc(C(F)(F)F)cc1Cl`, the GFP response vs DMSO in assay [1] was 96% (inactive); in assay [1] (setting [6]) it was 98.1%; in assay [1] (setting [7]) it was 97.2%; in assay [3] it was 96.2% (inactive). The GFP response relative to DMSO in assay [2] is 96.7% (inactive); in assay [2] (setting [8]), 97.6%; in assay [2] (setting [9]) it was 95.1%. For the same compound, the GFP response, % of DMSO is 95.4% (inactive) in assay [4], 99.7% (inactive) in assay [5], 101% in assay [5] (setting [6]) and 98.5% in assay [5] (setting [7]).

Regarding `Cc1nc2c(-c3ccc(F)cc3)cnn2c(N)c1-c1ccccc1`, the GFP response vs DMSO in assay [1] was 99.6% (inactive); in assay [1] (setting [6]), 97.9%; in assay [1] (setting [7]), 98.8%; in assay [3] it was 103% (inactive). Also, the GFP response relative to DMSO in assay [2] is 101% (inactive); in assay [2] (setting [8]) it was 97.5%; in assay [2] (setting [9]) it was 100%. Further, the GFP response, % of DMSO in assay [4] is 96.7% (inactive); in assay [5], 103% (inactive); in assay [5] (setting [6]), 101%; in assay [5] (setting [7]), 104%.

For `COc1ccc(OCC(O)CNC(=O)/C=C/c2cccc([N+](=O)[O-])c2)cc1` (stereo not drawn), the GFP response vs DMSO in assay [1] is 100% (inactive); in assay [1] (setting [6]) it was 100%; in assay [1] (setting [7]), 100%; in assay [3], 101% (inactive). For the same compound, the figures for the GFP response relative to DMSO in assay [2], in assay [2] (setting [8]) and in assay [2] (setting [9]) were 104% (inactive), 102% and 104%, respectively. In addition, the GFP response, % of DMSO is 107% (inactive) in assay [4], 103% (inactive) in assay [5], 103% in assay [5] (setting [6]) and 104% in assay [5] (setting [7]).

As to `Cc1ccc(C(=O)NNC(=S)NC(=O)c2ccco2)cc1`, the GFP response vs DMSO is 112% (inactive) in assay [1], 113% in assay [1] (setting [6]), 109% in assay [1] (setting [7]) and 115% (inactive) in assay [3]. The GFP response relative to DMSO in assay [2] is 120% (inactive); in assay [2] (setting [8]), 117%; in assay [2] (setting [9]), 121%. Besides, the GFP response, % of DMSO in assay [4] was 103% (inactive); in assay [5] it was 108% (inactive); in assay [5] (setting [6]), 114%; in assay [5] (setting [7]) it was 102%.

In the case of `C=CCNC(=O)/C(C#N)=C/c1c(N2CC(C)OC(C)C2)nc2ccccn2c1=O` (stereo not drawn), the GFP response vs DMSO in assay [1] was 98.8% (inactive); in assay [1] (setting [6]), 99.5%; in assay [1] (setting [7]) it was 98.4%; in assay [3] it was 102% (inactive). Besides, the GFP response relative to DMSO in assay [2] was 102% (inactive); in assay [2] (setting [8]), 100%; in assay [2] (setting [9]), 105%. Also, the GFP response, % of DMSO is 100% (inactive) in assay [4], 96.5% (inactive) in assay [5], 98.1% in assay [5] (setting [6]) and 94.4% in assay [5] (setting [7]).

`CC1CC2=C(CC1/C=N/NC(N)=S)C(C)(C)CCC2` (stereo not drawn): the GFP response vs DMSO was 96.4% (inactive) in assay [1], 92.7% in assay [1] (setting [6]), 95.3% in assay [1] (setting [7]) and 107% (inactive) in assay [3]. Further, the GFP response relative to DMSO is 110% (inactive) in assay [2], 106% in assay [2] (setting [8]) and 113% in assay [2] (setting [9]). For the same compound, the GFP response, % of DMSO in assay [4] was 97.5% (inactive); in assay [5] it was 91.5% (inactive); in assay [5] (setting [6]), 88.4%; in assay [5] (setting [7]) it was 90.7%.

As for `CCCCN(CC)S(=O)(=O)c1ccc(C(=O)Nc2nnc(-c3ccccc3Cl)o2)cc1`, the GFP response vs DMSO is 98.8% (inactive) in assay [1], 99.1% in assay [1] (setting [6]), 98.5% in assay [1] (setting [7]) and 109% (inactive) in assay [3]. The GFP response relative to DMSO in assay [2] was 97.9% (inactive); in assay [2] (setting [8]), 99.2%; in assay [2] (setting [9]) it was 98.3%. In addition, the GFP response, % of DMSO in assay [4] is 92.7% (inactive); in assay [5] it was 98.3% (inactive); in assay [5] (setting [6]), 99.1%; in assay [5] (setting [7]), 98.5%.

As for `CCC(CC)C(=O)Nc1cccc(/C(C)=N/NC(=O)c2ccccc2Cl)c1`, the GFP response vs DMSO in assay [1] is 98.6% (inactive); in assay [1] (setting [6]) it was 97%; in assay [1] (setting [7]), 99.1%; in assay [3], 102% (inactive). For the same compound, the results for the GFP response relative to DMSO in assay [2], in assay [2] (setting [8]) and in assay [2] (setting [9]) were 99.8% (inactive), 103% and 99.3%, respectively. The GFP response, % of DMSO is 100% (inactive) in assay [4], 100% (inactive) in assay [5], 99.7% in assay [5] (setting [6]) and 102% in assay [5] (setting [7]).

In the case of `Nc1cccc(C(=O)Nc2ccccc2Cl)c1`, the GFP response vs DMSO in assay [1] is 99.8% (inactive); in assay [1] (setting [6]) it was 99.1%; in assay [1] (setting [7]), 98.9%; in assay [3], 100% (inactive). For the same compound, the figures for the GFP response relative to DMSO in assay [2], in assay [2] (setting [8]) and in assay [2] (setting [9]) were 97.9% (inactive), 97.6% and 98.3%, respectively. Besides, the GFP response, % of DMSO in assay [4] was 93.5% (inactive); in assay [5], 103% (inactive); in assay [5] (setting [6]), 103%; in assay [5] (setting [7]), 101%.

In the case of `COc1ccc(OC)c(/C=C/C(=O)c2ccc(Cl)cc2)c1`, the GFP response vs DMSO in assay [1] is 92.2% (inactive); in assay [1] (setting [6]) it was 91.9%; in assay [1] (setting [7]), 92%; in assay [3], 96.2% (inactive). Besides, the results for the GFP response relative to DMSO in assay [2], in assay [2] (setting [8]) and in assay [2] (setting [9]) were 104% (inactive), 97.6% and 105%, respectively. For the same compound, the GFP response, % of DMSO in assay [4] is 98.5% (inactive); in assay [5], 101% (inactive); in assay [5] (setting [6]), 101%; in assay [5] (setting [7]) it was 101%.
